Converted amounts (≈) assume the structure as drawn. The source made the active and inactive calls. No cut-off for these calls is given here.
Experiments:
Human alphaherpesvirus 2 = assay: Antiviral activity against HSV-2 G infected in HEL cells assessed as inhibition of virus-induced cytopathicity; format: functional, organism-based; details: strain G
In short: (§1)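 Confluent monolayers (HEL, Vero, HeLa or CrFK, as applicable) were inoculated with 100 CCID50 of virus, with 1 CCID50 being the dose that infects 50% of cultures. Infection ran in the presence of varying compound concentrations. Inhibition of virus-induced cytopathicity was scored against infected cultures left untreated.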

Human alphaherpesvirus 1 [1] = assay: Antiviral activity against HSV-1 KOS infected in HEL cells assessed as inhibition of virus-induced cytopathicity; format: functional, organism-based; in short: as §1
[2] = Solubility of the compound in octanol at pH 7.4 by HPLC analysis; format: physicochemical
[3] = n-octanol-PBS buffer distribution coefficient, log D of the compound at pH 7.4 after 24 hrs by HPLC analysis; format: physicochemical
[4] = Aqueous solubility of the compound in PBS buffer at pH 7.4 after 24 hrs by HPLC analysis; format: physicochemical; details: pH 7.4, 24 h
[5] = Selectivity index, ratio of CC50 for cat CRFK cells to IC50 for chloroquine-resistant asexual erythrocytic stage of Plasmodium falciparum Dd2; format: functional
In short: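 Ratio of CRFK CC50 (μM) to Dd2 IC50 […]. CC50 is the 50% cytotoxic concentration in feline kidney CRFK cells, measured as cell viability by colorimetric formazan-based MTS assay. Dd2 IC50 is from the parasite LDH growth-inhibition assay.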

[6] = Cytotoxicity against cat CRFK cells assessed as cell viability by MTS assay; format: cell-based, Felis catus
In short: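 CRFK cells were exposed to varying sample concentrations. Cell viability was measured with the colorimetric formazan-based MTS assay, and the 50% cytotoxic concentration (CC50) was derived from it.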

[7] = Cytotoxicity against human HeLa cells assessed as alteration of cell morphology by microscopic analysis; format: cell-based; details: read-out: MIC
In short: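 Cells (Vero, HEL, MDCK or HeLa) were exposed to a range of sample concentrations. The value reported is the concentration required to cause a microscopically detectable alteration of normal cell morphology.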

Plasmodium falciparum [8] = assay: Antiplasmodial activity against chloroquine-resistant asexual erythrocytic stage of Plasmodium falciparum Dd2 assessed as parasite growth inhibition by lactate dehydrogenase assay; format: functional, organism-based
In short: (§2)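 Parasite lactate dehydrogenase assay (modified Makler method). Samples held as 20 mg/mL stocks in DMSO, diluted on test day. Full dose-response: starting at 10 μg/mL, 2-fold serial dilution in complete medium over 10 concentrations down to 0.02 μg/mL. Chloroquine, artesunate and MMV390048 served as references. IC50 from nonlinear dose-response curve fitting; mean of three independent experiments.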

Plasmodium falciparum [9] = assay: Antiplasmodial activity against chloroquine-sensitive asexual erythrocytic stage of Plasmodium falciparum D10 assessed as parasite growth inhibition by lactate dehydrogenase assay; format: functional, organism-based; in short: as §2
Felid alphaherpesvirus 1 = assay: Antiviral activity against Feline herpesvirus infected in cat CRFK cells assessed as inhibition of virus-induced cytopathicity; format: functional, organism-based; in short: as §1
Feline coronavirus = assay: Antiviral activity against Feline coronavirus infected in cat CRFK cells assessed as inhibition of virus-induced cytopathicity; format: functional, organism-based; in short: as §1
Human alphaherpesvirus 3 = assay: Antiviral activity against Varicella-zoster virus infected in HEL cells assessed as inhibition of virus-induced cytopathicity; format: functional, organism-based
Human betaherpesvirus 5 [10] = assay: Antiviral activity against Cytomegalovirus Davis infected in HEL cells assessed as inhibition of virus-induced cytopathicity; format: functional, organism-based
Human betaherpesvirus 5 [11] = assay: Antiviral activity against Cytomegalovirus AD169 infected in HEL cells assessed as inhibition of virus-induced cytopathicity; format: functional, organism-based
[12] = tested on: Respiratory syncytial virus; assay: Antiviral activity against Respiratory syncytial virus infected in human HeLa cells assessed as inhibition of virus-induced cytopathicity; format: functional, organism-based; in short: as §1
Coxsackievirus B4 [13] = assay: Antiviral activity against Coxsackievirus B4 infected in human HeLa cells assessed as inhibition of virus-induced cytopathicity; format: functional, organism-based; in short: as §1
Influenza A virus H3N2 = assay: Antiviral activity against Influenza A virus H3N2 infected in MDCK cells assessed as inhibition of virus-induced cytopathicity; format: functional, organism-based
In short: (§3)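 Confluent monolayers in 96-well plates were inoculated with 100 CCID50 of virus in the presence of varying concentrations of compound. Read-out was inhibition of virus-induced cytopathicity, compared with untreated infected cultures. Cytotoxicity was judged microscopically or by MTT viability staining.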

[14] = tested on: Vesicular stomatitis virus; assay: Antiviral activity against Vesicular stomatitis virus infected in human HeLa cells assessed as inhibition of virus-induced cytopathicity; format: functional, organism-based; in short: as §3
Influenza A virus = assay: Antiviral activity against influenza A virus H1N1 infected in MDCK cells assessed as inhibition of virus-induced cytopathicity; format: functional, organism-based; in short: as §3
Punta Toro virus = assay: Antiviral activity against Punta Toro virus infected in African green monkey Vero cells assessed as inhibition of virus-induced cytopathicity; format: functional, organism-based; in short: as §1
Coxsackievirus B4 [15] = assay: Antiviral activity against Coxsackievirus B4 infected in African green monkey Vero cells assessed as inhibition of virus-induced cytopathicity; format: functional, organism-based; in short: as §1
Sindbis virus = assay: Antiviral activity against Sindbis virus infected in African green monkey Vero cells assessed as inhibition of virus-induced cytopathicity; format: functional, organism-based
[16] = tested on: Mammalian orthoreovirus 1; assay: Antiviral activity against Reovirus 1 infected in African green monkey Vero cells assessed as inhibition of virus-induced cytopathicity; format: functional, organism-based; in short: as §1
Human respirovirus 3 = assay: Antiviral activity against parainfluenza virus 3 infected in African green monkey Vero cells assessed as inhibition of virus-induced cytopathicity; format: functional, organism-based; in short: as §1
Human alphaherpesvirus 1 [17] = assay: Antiviral activity against thymidine kinase-negative acyclovir-resistant HSV-1 KOS infected in HEL cells assessed as inhibition of virus-induced cytopathicity; format: functional, organism-based; in short: as §3
[18] = tested on: Vesicular stomatitis virus; assay: Antiviral activity against Vesicular stomatitis virus infected in HEL cells assessed as inhibition of virus-induced cytopathicity; format: functional, organism-based; in short: as §3
Vaccinia virus = assay: Antiviral activity against Vaccinia virus infected in HEL cells assessed as inhibition of virus-induced cytopathicity; format: functional, organism-based; details: Orthopoxvirus vaccinia; in short: as §3

Compound | inhibition (Human alphaherpesvirus 2) | inhibition (Human alphaherpesvirus 1 [1]) | solubility [2] [µM] | logD at 24 h [3] | solubility [4] [µM] | CC50 [6] [µM] | MCC [7] [µM] | IC50 (Plasmodium falciparum [9]) [µM] | inhibition (Felid alphaherpesvirus 1) | inhibition (Feline coronavirus) | inhibition (Human alphaherpesvirus 3) | inhibition (Human betaherpesvirus 5 [10]) | inhibition (Human betaherpesvirus 5 [11]) | inhibition [12] | inhibition (Coxsackievirus B4 [13]) | inhibition (Influenza A virus H3N2) | inhibition [14] | inhibition (Influenza A virus) | inhibition (Punta Toro virus) | inhibition (Coxsackievirus B4 [15]) | further results
Clc1ccc2c(NCCCNc3nccc(N4CCOCC4)n3)ccnc2c1 | inactive | inactive | 0.95 (≈ 0.379 µg/mL) | 0.257 | 0.53 (≈ 0.211 µg/mL) | > 100 | > 100 | 0.055 | inactive | inactive | inactive | inactive | inactive | inactive | inactive | inactive | inactive | inactive | inactive | inactive | Ratio CC50/IC50 [5]: >632; IC50 (Plasmodium falciparum [8]): 0.158 µM; inhibition (Sindbis virus): inactive; inhibition [16]: inactive; inhibition (Human respirovirus 3): inactive; inhibition (Human alphaherpesvirus 1 [17]): inactive; inhibition [18]: inactive; inhibition (Vaccinia virus): inactive
Clc1ccc2c(NCCCCCCCCCCNc3nccc(Cl)n3)ccnc2c1 | inactive | inactive | 6.82 (≈ 3.04 µg/mL) | 1.99 | 0.07 (≈ 0.0312 µg/mL) | 4.4 | 4 | 3.34 | inactive | inactive | inactive | inactive | inactive | inactive | inactive | inactive | inactive | inactive | inactive | inactive | inhibition (Sindbis virus): inactive; inhibition [16]: inactive; inhibition (Human respirovirus 3): inactive; inhibition (Human alphaherpesvirus 1 [17]): inactive; inhibition [18]: inactive; inhibition (Vaccinia virus): inactive
C[C@H]1[C@H](OC(=O)CCC(=O)O)O[C@@H]2O[C@@]3(C)CC[C@H]4[C@H](C)CC[C@@H]1[C@@]24OO3 [ARTESUNATE] | – | – | – | – | – | – | – | 0.0063 | – | – | – | – | – | – | – | – | – | – | – | – | –
CS(=O)(=O)c1ccc(-c2cnc(N)c(-c3ccc(C(F)(F)F)nc3)c2)cc1 [MMV-048] | – | – | – | – | – | – | – | 0.00901 | – | – | – | – | – | – | – | – | – | – | – | – | –
Clc1ccc2c(NCCCCCCCCNc3nccc(Cl)n3)ccnc2c1 | inactive | inactive | 2.91 (≈ 1.22 µg/mL) | 1.51 | 0.09 (≈ 0.0377 µg/mL) | 10 | 20 | 1.06 | inactive | inactive | inactive | inactive | inactive | inactive | inactive | inactive | inactive | inactive | inactive | inactive | inhibition (Sindbis virus): inactive; inhibition [16]: inactive; inhibition (Human respirovirus 3): inactive; inhibition (Human alphaherpesvirus 1 [17]): inactive; inhibition [18]: inactive; inhibition (Vaccinia virus): inactive
Clc1ccc2c(NCCNc3ccnc(Cl)n3)ccnc2c1 | inactive | inactive | 2.09 (≈ 0.698 µg/mL) | 0.489 | 0.68 (≈ 0.227 µg/mL) | > 100 | 4 | 1.43 | inactive | inactive | inactive | inactive | inactive | inactive | inactive | inactive | inactive | inactive | inactive | inactive | inhibition (Sindbis virus): inactive; inhibition [16]: inactive; inhibition (Human respirovirus 3): inactive; inhibition (Human alphaherpesvirus 1 [17]): inactive; inhibition [18]: inactive; inhibition (Vaccinia virus): inactive
Clc1ccc2c(NCCCCCCCCCCCCNc3nccc(Cl)n3)ccnc2c1 | inactive | inactive | 19.4 (≈ 9.2 µg/mL) | 2.59 | 0.05 (≈ 0.0237 µg/mL) | 19 | 20 | 4.31 | inactive | inactive | inactive | inactive | inactive | inactive | inactive | inactive | inactive | inactive | inactive | inactive | inhibition (Sindbis virus): inactive; inhibition [16]: inactive; inhibition (Human respirovirus 3): inactive; inhibition (Human alphaherpesvirus 1 [17]): inactive; inhibition [18]: inactive; inhibition (Vaccinia virus): inactive
Clc1ccnc(N2CCOCC2)n1 | inactive | inactive | 12.1 (≈ 2.42 µg/mL) | 0.13 | 9 (≈ 1.8 µg/mL) | > 100 | > 100 | 15 | inactive | inactive | inactive | inactive | inactive | inactive | inactive | inactive | inactive | inactive | inactive | inactive | inhibition (Sindbis virus): inactive; inhibition [16]: inactive; inhibition (Human respirovirus 3): inactive; inhibition (Human alphaherpesvirus 1 [17]): inactive; inhibition [18]: inactive; inhibition (Vaccinia virus): inactive
Clc1ccc2c(NCCCCCCCNc3nccc(Cl)n3)ccnc2c1 | inactive | inactive | 1.92 (≈ 0.776 µg/mL) | 1.16 | 0.13 (≈ 0.0526 µg/mL) | > 100 | 4 | 0.383 | inactive | inactive | inactive | inactive | inactive | inactive | inactive | inactive | inactive | inactive | inactive | inactive | inhibition (Sindbis virus): inactive; inhibition [16]: inactive; inhibition (Human respirovirus 3): inactive; inhibition (Human alphaherpesvirus 1 [17]): inactive; inhibition [18]: inactive; inhibition (Vaccinia virus): inactive

Source: ChEMBL document CHEMBL3112527, “Quinoline-pyrimidine hybrids: synthesis, antiplasmodial activity, SAR, and mode of action studies” (J Med Chem, 2014)
